2 compounds from ChEMBL document CHEMBL4732187, “Tetrahydroindazole inhibitors of CDK2/cyclin complexes” (Eur J Med Chem, 2021) can be followed below.

Data set [1] is described as follows: Apparent permeability across apical to basolateral side in MDCK cells at 1 uM after 2 hrs by LC-MS/MS analysis. The data set is classed as ADME, cell-based, Canis lupus familiaris. Conditions: dog. The essentials:
(§1)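 MDCK monolayers were washed twice with pre-warmed HBSS (10 mM HEPES, pH 7.4) and equilibrated for 30 min at 37 °C. Compound at 1 μM in HBSS (0.5% DMSO final) was added to the apical or the basolateral donor side. After 2 h at 37 °C, donor and receiver samples were quenched in cold methanol with internal standards and analysed by LC-MS/MS. Runs were in duplicate; 100 μM Lucifer Yellow checked monolayer integrity.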

Data set [2] can be described thus: Permeability across basolateral to apical side in MDCK cells at 1 uM after 2 hrs by LC-MS/MS analysis. The data set is classed as ADME, cell-based, Canis lupus familiaris. The following applies: dog. The essentials: as §1
The next data set concerns the target CDK2/Cyclin A1 (Homo sapiens, UniProt P24941). The data set can be described thus: Inhibition of CDK2/Cyclin A1 (unknown origin) using histone H1 as substrate preincubated for 20 mins followed by 33P-ATP addition and measured after 2 hrs by filter binding method. The data set is classed as protein-complex assay.
A short description of data set [3]: Efflux ratio of apparent permeability across basolateral to apical side over apical to basolateral side in MDCK cells at 1 uM after 2 hrs by LC-MS/MS analysis. The data set is classed as ADME, cell-based, Canis lupus familiaris. The following applies: dog. The essentials: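 MDCK monolayers washed twice with pre-warmed HBSS (10 mM HEPES, pH 7.4) and equilibrated 30 min at 37 °C. 1 μM working solution (0.5% DMSO final) added to apical or basolateral donor side, 37 °C for 2 h, run in duplicate. Donor and receiver samples quenched in cold methanol with internal standards and quantified by LC-MS/MS. Monolayer integrity checked by Lucifer Yellow (100 μM) leakage.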

Another data set relates to MCF7. The data set can be described thus: Antiproliferative activity against human MCF7 cells assessed as reduction in cell viability up to 200 uM after 72 hrs by alamarBlue assay. The following applies: dose microM <=200, time 72.0 hrs. The data set is classed as functional, cell-based. The essentials:
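MCF-7 cells seeded at 5000 per well and incubated overnight at 37 °C, 5% CO₂, then exposed to 8 concentrations from 0.00256 μM to 200 μM for 72 h. alamarBlue was then added and incubated 90 min at 37 °C. Proliferating cells were read by fluorescence (ex 530 nm, em 590 nm). Staurosporine served as positive control.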

A short description of data set [4]: Permeability across apical to basolateral side in MDCK cells assessed as drug recovery at 1 uM after 2 hrs by LC-MS/MS analysis. The data set is classed as ADME, cell-based, Canis lupus familiaris. The following applies: dog. The essentials:
as §1

A short description of data set [5]: Apparent permeability across basolateral to apical side in MDCK cells at 1 uM after 2 hrs by LC-MS/MS analysis. Conditions: dog. The data set is classed as ADME, cell-based, Canis lupus familiaris. The essentials: as §1
For data set [6], the target named is Heat shock protein HSP90 (Homo sapiens) (UniProt P07900+P08238). As to the kind of experiment: Inhibition of HSP90 (unknown origin). The data set is classed as protein assay.
Data set [7] deals with Cyclin-dependent kinase 2/cyclin E1 (Homo sapiens, UniProt P24941). As to the kind of experiment: Inhibition of CDK2/Cyclin E (unknown origin) using histone H1 as substrate preincubated for 20 mins followed by 33P-ATP addition and measured after 2 hrs by filter binding method. The data set is classed as protein-complex assay.
The next data set deals with CDK2/Cyclin O (Homo sapiens, UniProt P22674+P24941). The data set can be described thus: Inhibition of CDK2/Cyclin-O (unknown origin) using histone H1 as substrate preincubated for 20 mins followed by 33P-ATP addition and measured after 2 hrs by filter binding method. The data set is classed as protein-complex assay.
The target in the next data set is CDK2/Cyclin A2 (Homo sapiens, UniProt P24941). The data set can be described thus: Inhibition of human N-terminal GST-tagged CDK2 (1 to 298 residues)/Cyclin A (174 to 432 residues) expressed in Escherichia coli Turner (DE3) cells assessed as reduction in ADP formation using PKTPKKAKKL as substrate by resorufin dye based fluorescence assay.
For data set [8], the target named is CDK2/Cyclin A2 (Homo sapiens) (UniProt P24941+P20248). The data set can be described thus: Inhibition of human N-terminal GST-tagged CDK2 (1 to 298 residues)/Cyclin A (174 to 432 residues) expressed in Escherichia coli Turner (DE3) cells assessed as reduction in ADP formation at 1 uM using PKTPKKAKKL as substrate by resorufin dye based fluorescence assay.
Data set [9] concerns the target CDK2/Cyclin A1 (Homo sapiens) (UniProt P24941+P78396). As to the kind of experiment: Inhibition of CDK2/Cyclin A1 (unknown origin) at 1 uM using histone H1 as substrate preincubated for 20 mins followed by 33P-ATP addition and measured after 2 hrs by filter binding method. The data set is classed as protein-complex assay. The gist of the method:
(§2)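 Radiometric filter-binding kinase assay at 10 μM ATP in pH 7.5 HEPES buffer with MgCl₂, EGTA, Brij35, BSA, Na₃VO₄, DTT and 1% DMSO. Compound was preincubated with kinase for 20 min at rt, then ³³P-ATP was added and the reaction ran 2 h at rt. Substrate was histone H1 at 20 μM, except myelin basic protein at 20 μM for CDK7/cyclin H and a peptide at 20 μM for CDK9/cyclin T1. Single dose, in duplicate.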

The target in data set [10] is Cyclin-dependent kinase 1/cyclin B1 (Homo sapiens) (UniProt P06493+P14635). The data set can be described thus: Inhibition of CDK1/Cyclin B (unknown origin) at 1 uM using histone H1 as substrate preincubated for 20 mins followed by 33P-ATP addition and measured after 2 hrs by filter binding method. The data set is classed as protein-complex assay. The gist of the method: as §2
Sequence of Cyclin-dependent kinase 1/cyclin B1 (Homo sapiens) (P06493 whole entry, looked up): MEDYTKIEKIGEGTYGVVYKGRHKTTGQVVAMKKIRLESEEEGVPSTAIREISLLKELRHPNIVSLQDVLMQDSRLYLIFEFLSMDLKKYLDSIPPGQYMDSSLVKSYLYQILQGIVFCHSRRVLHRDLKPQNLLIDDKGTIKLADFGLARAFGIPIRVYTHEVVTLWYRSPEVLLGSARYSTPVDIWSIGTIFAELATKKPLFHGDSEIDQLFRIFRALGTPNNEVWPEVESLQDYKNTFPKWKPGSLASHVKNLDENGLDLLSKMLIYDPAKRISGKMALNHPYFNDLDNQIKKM
Sequence of Cyclin-dependent kinase 1/cyclin B1 (Homo sapiens) (P14635 whole entry, looked up): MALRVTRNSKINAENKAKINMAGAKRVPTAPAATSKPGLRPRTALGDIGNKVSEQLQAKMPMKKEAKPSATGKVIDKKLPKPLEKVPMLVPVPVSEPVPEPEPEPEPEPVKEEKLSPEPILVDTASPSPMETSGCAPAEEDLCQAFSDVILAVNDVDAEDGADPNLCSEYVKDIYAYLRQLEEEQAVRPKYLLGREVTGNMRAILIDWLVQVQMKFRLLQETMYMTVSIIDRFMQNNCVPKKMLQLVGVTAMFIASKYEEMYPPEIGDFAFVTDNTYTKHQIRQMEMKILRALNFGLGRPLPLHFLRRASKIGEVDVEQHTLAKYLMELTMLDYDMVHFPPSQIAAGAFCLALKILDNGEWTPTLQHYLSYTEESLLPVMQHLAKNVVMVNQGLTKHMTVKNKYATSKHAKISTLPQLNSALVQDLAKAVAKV

Data set [11] deals with Cyclin-dependent kinase 2/cyclin E1 (Homo sapiens) (UniProt P24864+P24941). As to the kind of experiment: Inhibition of CDK1/Cyclin E (unknown origin) at 1 uM using histone H1 as substrate preincubated for 20 mins followed by 33P-ATP addition and measured after 2 hrs by filter binding method. The data set is classed as protein-complex assay. The essentials: as §2
Data set [12] addresses CDK2/Cyclin O (Homo sapiens) (UniProt P24941+P22674). The data set can be described thus: Inhibition of CDK1/Cyclin-O (unknown origin) at 1 uM using histone H1 as substrate preincubated for 20 mins followed by 33P-ATP addition and measured after 2 hrs by filter binding method. The data set is classed as protein-complex assay. The essentials:
as §2

Data set [13] concerns the target CDK3/Cyclin E (Homo sapiens) (UniProt P24864+Q00526). As to the kind of experiment: Inhibition of CDK3/Cyclin E (unknown origin) at 1 uM using histone H1 as substrate preincubated for 20 mins followed by 33P-ATP addition and measured after 2 hrs by filter binding method. The data set is classed as protein-complex assay. The essentials:
as §2

The target in data set [14] is CDK1/Cyclin A (Homo sapiens) (UniProt P06493+P20248). As to the kind of experiment: Inhibition of CDK1/CyclinA (unknown origin) at 1 uM using histone H1 as substrate preincubated for 20 mins followed by 33P-ATP addition and measured after 2 hrs by filter binding method. The data set is classed as protein-complex assay. The essentials:
as §2

For data set [15], the target named is CDK6/cyclin D1 (Homo sapiens) (UniProt P24385+Q00534). As to the kind of experiment: Inhibition of CDK6/Cyclin D1 (unknown origin) at 1 uM using RB protein as substrate preincubated for 20 mins followed by 33P-ATP addition and measured after 2 hrs by filter binding method.
The target of data set [16] is Cyclin-dependent kinase 7/ cyclin H (Homo sapiens) (UniProt P51946+P50613). As to the kind of experiment: Inhibition of CDK7/Cyclin H (unknown origin) at 1 uM using myelin basic protein as substrate preincubated for 20 mins followed by 33P-ATP addition and measured after 2 hrs by filter binding method. The data set is classed as protein-complex assay. The gist of the method: as §2

In data set [17] the target is Cyclin-dependent kinase 5/CDK5 activator 1 (Homo sapiens) (UniProt Q00535+Q15078). The data set can be described thus: Inhibition of CDK5/p25 (unknown origin) at 1 uM using histone H1 as substrate preincubated for 20 mins followed by 33P-ATP addition and measured after 2 hrs by filter binding method. The data set is classed as protein-complex assay. The essentials: as §2
Sequence of Cyclin-dependent kinase 5/CDK5 activator 1 (Homo sapiens) (Q00535 whole entry): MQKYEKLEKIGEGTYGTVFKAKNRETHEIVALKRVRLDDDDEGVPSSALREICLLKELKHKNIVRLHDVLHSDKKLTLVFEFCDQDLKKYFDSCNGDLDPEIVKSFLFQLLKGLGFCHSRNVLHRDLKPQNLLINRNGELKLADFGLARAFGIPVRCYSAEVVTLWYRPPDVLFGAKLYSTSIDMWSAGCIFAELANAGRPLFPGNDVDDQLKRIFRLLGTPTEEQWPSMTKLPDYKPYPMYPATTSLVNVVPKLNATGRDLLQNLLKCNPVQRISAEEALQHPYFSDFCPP
Sequence of Cyclin-dependent kinase 5/CDK5 activator 1 (Homo sapiens) (Q15078 99-307 partner limits assumed): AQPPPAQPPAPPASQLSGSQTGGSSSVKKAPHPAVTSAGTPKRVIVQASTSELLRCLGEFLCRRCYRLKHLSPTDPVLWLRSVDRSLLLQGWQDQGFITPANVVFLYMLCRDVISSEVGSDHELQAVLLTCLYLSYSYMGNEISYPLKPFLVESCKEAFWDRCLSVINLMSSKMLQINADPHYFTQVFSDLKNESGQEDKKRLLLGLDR

The species named for another data set is Homo sapiens. The data set can be described thus: Inhibition of CDK9/Cyclin T1 (unknown origin) at 1 uM using KTFCGTPEYLAPEVRREPRILSEEEQEMFRDFDYIAD as substrate preincubated for 20 mins followed by 33P-ATP addition and measured after 2 hrs by filter binding method. The essentials: as §2
The target in data set [18] is Cyclin-dependent kinase 4/cyclin D1 (Homo sapiens) (UniProt P11802+P24385). The data set can be described thus: Inhibition of CDK4/Cyclin D1 (unknown origin) at 1 uM using RB protein as substrate preincubated for 20 mins followed by 33P-ATP addition and measured after 2 hrs by filter binding method. The data set is classed as protein-complex assay. The gist of the method: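 Radiometric filter-binding assay of CDK4/cyclin D1 using RB protein at 3 μM and ATP at 10 μM in pH 7.5 HEPES buffer with 1% DMSO. Compound was preincubated for 20 min at rt, then ³³P-ATP was added and the reaction ran 2 h at rt, with spotting on P81 paper. Single dose, in duplicate.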

Active and inactive are the calls of the source. No cut-off for these calls is given here.

Sequence of CDK1/Cyclin A (Homo sapiens) (P06493 whole entry, looked up): as the sequence (P06493 whole entry, looked up) above
Sequence of CDK1/Cyclin A (Homo sapiens) (P20248 whole entry, looked up): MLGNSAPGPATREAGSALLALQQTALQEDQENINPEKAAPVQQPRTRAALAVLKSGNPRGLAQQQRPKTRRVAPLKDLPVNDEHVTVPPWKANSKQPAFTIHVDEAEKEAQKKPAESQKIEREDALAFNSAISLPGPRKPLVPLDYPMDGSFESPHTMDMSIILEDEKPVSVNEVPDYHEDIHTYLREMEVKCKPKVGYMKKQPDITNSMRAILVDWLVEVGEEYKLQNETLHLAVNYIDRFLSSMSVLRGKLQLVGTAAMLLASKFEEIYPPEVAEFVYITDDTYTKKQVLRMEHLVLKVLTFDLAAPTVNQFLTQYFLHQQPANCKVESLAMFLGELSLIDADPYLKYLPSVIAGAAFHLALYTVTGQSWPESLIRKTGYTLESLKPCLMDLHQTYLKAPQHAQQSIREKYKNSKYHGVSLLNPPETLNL
Sequence of CDK3/Cyclin E (Homo sapiens) (P24864 whole entry, looked up): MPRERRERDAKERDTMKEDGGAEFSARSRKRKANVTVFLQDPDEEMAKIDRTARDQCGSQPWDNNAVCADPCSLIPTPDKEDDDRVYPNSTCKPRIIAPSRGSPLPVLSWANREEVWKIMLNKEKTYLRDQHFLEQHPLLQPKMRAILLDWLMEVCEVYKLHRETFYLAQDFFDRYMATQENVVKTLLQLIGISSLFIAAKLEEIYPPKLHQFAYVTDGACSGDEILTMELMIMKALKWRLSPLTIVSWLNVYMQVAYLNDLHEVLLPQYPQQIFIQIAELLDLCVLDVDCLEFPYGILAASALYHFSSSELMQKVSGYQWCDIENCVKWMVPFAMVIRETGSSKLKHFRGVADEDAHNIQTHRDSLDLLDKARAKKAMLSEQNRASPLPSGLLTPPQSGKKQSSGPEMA
Sequence of CDK3/Cyclin E (Homo sapiens) (Q00526 whole entry, looked up): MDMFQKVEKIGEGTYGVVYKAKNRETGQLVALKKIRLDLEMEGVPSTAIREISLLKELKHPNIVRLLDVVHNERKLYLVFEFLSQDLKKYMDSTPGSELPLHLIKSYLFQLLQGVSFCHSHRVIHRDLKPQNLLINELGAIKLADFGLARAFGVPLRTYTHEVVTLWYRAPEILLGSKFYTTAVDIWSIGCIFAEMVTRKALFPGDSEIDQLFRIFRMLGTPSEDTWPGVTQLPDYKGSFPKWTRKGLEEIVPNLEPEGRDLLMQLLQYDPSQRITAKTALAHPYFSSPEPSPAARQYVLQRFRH

On to `Cc1nn(-c2ccccn2)c2c1C(=O)CC(C)(C)C2Br` (stereo not drawn), for which, in [1], the Papp A→B at 2 h, 1 µM worked out at 20.1 ×10⁻⁶ cm/s. The Drug recovery was found to be 49.8% in [2] and 52.4% in data set [4]. In addition, the half-maximal inhibitory concentration (IC50) on CDK2/Cyclin A1 was found to be 134 nM; in data set [7], 27.4 nM; at CDK2/Cyclin O it was 108 nM; at CDK2/Cyclin A2, 2600 nM. Also, in data set [3], the Ratio was 0.47. Also, the outcome in the data set with MCF7 was inactive. In addition, the Papp B→A at 2 h, 1 µM in [5] amounted to 9.52 ×10⁻⁶ cm/s. For the same compound, the inhibition result in data set [6] was “inactive”.

In the case of `Cc1nn(-c2ccccn2)c2c1C(=O)CC(C)C2Br` (cis isomer), the inhibition entry in data set [8], in data set [9], in [10], in [11], in [12] and in data set [13] was “inactive” each time. For the same compound, the inhibition result (in [14]; in data set [15]; in data set [16]; in data set [17]; in the data set listed under Homo sapiens; in data set [18]) was “inactive” each time.
